Activity calls are given as the source filed them. No cut-off for these calls is given here.

What all share (assay type): functional, cell-based
The test system of assay [1] is HT-22. The assay can be described thus: Neuroprotective activity against oxygen glucose deprivation-induced cell death in mouse HT22 cells assessed as increase cell survival at 6.25 to 100 uM by MTT assay. In a few lines:
(§1)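 Mouse hippocampal HT-22 cells were split into blank control, OGD model and treated groups. Treated cells were exposed to oxygen glucose deprivation with test compound at 5 concentrations. The reference compound was dosed at 10 times the test-compound level. Viability was read by MTT and compared against the control and model groups. Each assay was run in triplicate.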
(In general: Formazan colour is commonly taken as a measure of viable cells.)

Assay [2] relates to HT-22. The experiment in a line: Neuroprotective activity against H2O2-induced oxidative stress-mediated cell death in mouse HT22 cells assessed as compound level causing increase cell survival at 1 to 100 uM by MTT assay.
Assay [3] has as its system HT-22. The experiment in a line: Neuroprotective activity against oxygen glucose deprivation-induced cell death in mouse HT22 cells assessed as increase cell survival at 100 uM by MTT assay. Summed up: as §1

As for `CCC/C=C1/Oc2c(ccc(OC)c2OC)C1=O`, the Activity result in the assay with HT-22 [1] was “Dose-dependent effect”. With `CCC/C=C1/Oc2ccc(OC(=O)CCC(=O)OC(C)CCOc3no[n+]([O-])c3S(=O)(=O)c3ccccc3)cc2C1=O` (stereo unspecified), the Activity entry in the assay with HT-22 [1] was “Dose-dependent effect”. Still for that read-out and setting: next, `CCCCC1Oc2c(ccc(OC)c2OC)C1=O` (stereo unspecified): “Dose-dependent effect”. Regarding `CCC/C=C1/Oc2ccccc2C1=O`, the Activity entry with HT-22 [1] was “Dose-dependent effect”. Take `CCC/C=C1/Oc2ccc(OC(=O)CCC(=O)OCCCCOc3no[n+]([O-])c3S(=O)(=O)c3ccccc3)cc2C1=O`: the outcome in the assay on HT-22 [2] was Active. In the assay on HT-22 [1], the Activity entry was “Dose-dependent effect”. For `CCC/C=C1/C(=O)Oc2ccc(OC)cc21`, in the assay on HT-22 [1], the Activity result is “Dose-dependent effect”. `CCC/C=C1/C(=O)Oc2ccccc21`: in the assay with HT-22 [1], the Activity result was “Dose-dependent effect”. As to `CCC/C=C1/Oc2cc(OC)ccc2C1=O`, the result in the assay with HT-22 [2] was Active. Besides, the Activity result in the assay with HT-22 [1] is “Dose-dependent effect”. In the case of `CCC/C=C1/C(=O)Oc2cc(OC)ccc21`, in the assay on HT-22 [1], the Activity result is “Dose-dependent effect”. `CCC/C=C1/Oc2ccc(OC(=O)CCC(=O)OC/C=C/COc3no[n+]([O-])c3S(=O)(=O)c3ccccc3)cc2C1=O`: in the assay on HT-22 [1], the Activity entry was “Dose-dependent effect”. Take `CCC/C=C1/Oc2ccc(OC(=O)CCC(=O)OCCCOc3no[n+]([O-])c3S(=O)(=O)c3ccccc3)cc2C1=O`: the result with HT-22 [2] and in the assay on HT-22 [3] was Active. Also, in the assay on HT-22 [1], the Activity result was “Dose-dependent effect”.

As to `CCCCC1Oc2cc(OC)ccc2C1=O` (stereo unspecified), in the assay on HT-22 [1], the Activity result was “Dose-dependent effect”.

These data come from ChEMBL document CHEMBL4184226, “Design and synthesis of novel senkyunolide analogues as neuroprotective agents” (2018).
